Compound activity: PubChem BioAssay, several laboratories
UPR XBP1 act: adaptive UPR (XBP1) activation; AID 463104; CHO-XBP1 luciferase reporter, IRE1-XBP1 UPR activation, luminescence; percent of tunicamycin response, DMSO as zero; 330,000 compounds, 0.33% hits; activation, % at 20 µM;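 active means versus positive control, 20 µM dose yields 30% or more activation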
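Signal: luciferase luminescence; Assay system: CHO-XBP1 luciferase reporter cells; Amount: one thousand reporter cells per well; Dosing: 20 µM single concentration, DMSO 1%; Benchmarks: high control tunicamycin 10 µg/mL final, low control DMSO vehicle only; Schedule: 6 h compound exposure at 37 °C, 5% CO2; Evaluation: percent activation relative to tunicamycin reference.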
PfM18AAP inh: PfM18AAP enzyme inhibition; recombinant PfM18AAP, H-Glu-NHMec fluorogenic cleavage; inhibition, % at 7.35 µM; 290,000 compounds, 1.2% hits;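 active means inhibition above the campaign mean inhibition over all tested compounds plus 3 SD, cut at about 28% in these data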
NS3 helicase inh: inhibitors of Hepatitis C virus NS3 helicase. NS3 helicase DNA unwinding, Cy5 molecular beacon fluorescence. inhibition, % at 10.9 µM. 290,000 compounds, 0.56% hits. AID 1800;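 active means inhibition above the mean of all tested compounds plus 3 SD, set per campaign, cut at about 35% in these data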
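Test system: hepatitis C virus NS3 helicase domain fragment enzyme. Also added: annealed dual-labelled DNA beacon duplex, ATP-started. Timing: 60 min unwinding reaction at 25 °C after ATP addition. Technique: Cy5 fluorescence. Measure: % inhibition of unwinding.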
UPR CHOP act: activators of apoptotic arm of unfolded protein response (CHOP). CHO-CHOP luciferase reporter, UPR activation, luminescence; percent of tunicamycin response over DMSO baseline. activation, % at 10 µM. 330,000 compounds, 0.34% hits. AID 449763;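 active means at 10 µM dose, activation of 40% or more, normalized to positive control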
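Test system: CHO CHOP reporter cells. Input: 500 CHO-CHOP cells per well. Medium: F12 with 10% FBS. Technique: luciferase luminescence. Measure: percent activation relative to tunicamycin control. Dosing: 10 µM compound, 0.5% DMSO. Timing: 16-18 h cell attachment, then 6 h compound exposure, 37 °C.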
p97 inhibitor: human p97 ATPase inhibition | P55072 | inhibition, % at 8 µM | 220,000 compounds, 0.42% hits | recombinant p97 ATPase, Kinase-Glo ATP luminescence, 3 h; in the data active means inhibition above about 15%
Target sequence (P55072 whole entry, looked up): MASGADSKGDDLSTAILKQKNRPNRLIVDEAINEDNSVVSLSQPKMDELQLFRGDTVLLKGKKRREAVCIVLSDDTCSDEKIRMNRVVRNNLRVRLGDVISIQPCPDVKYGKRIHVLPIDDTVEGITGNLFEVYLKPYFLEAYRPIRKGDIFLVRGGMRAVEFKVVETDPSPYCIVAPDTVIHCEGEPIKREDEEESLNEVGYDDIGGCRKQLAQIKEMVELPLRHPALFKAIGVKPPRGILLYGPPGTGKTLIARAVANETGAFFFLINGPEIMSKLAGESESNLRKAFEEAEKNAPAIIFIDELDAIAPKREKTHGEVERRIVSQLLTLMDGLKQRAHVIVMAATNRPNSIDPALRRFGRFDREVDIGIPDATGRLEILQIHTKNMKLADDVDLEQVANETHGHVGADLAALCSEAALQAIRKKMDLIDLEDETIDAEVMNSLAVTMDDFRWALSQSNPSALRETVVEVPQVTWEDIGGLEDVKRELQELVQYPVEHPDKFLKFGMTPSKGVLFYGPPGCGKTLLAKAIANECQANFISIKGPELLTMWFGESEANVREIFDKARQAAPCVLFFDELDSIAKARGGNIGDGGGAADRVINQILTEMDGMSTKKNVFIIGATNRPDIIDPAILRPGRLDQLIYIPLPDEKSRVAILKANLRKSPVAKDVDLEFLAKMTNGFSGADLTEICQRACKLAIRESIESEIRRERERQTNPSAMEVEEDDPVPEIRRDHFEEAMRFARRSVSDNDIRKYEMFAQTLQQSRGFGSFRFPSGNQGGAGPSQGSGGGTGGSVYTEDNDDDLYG
CHOP inhibitor: CHOP inhibition in unfolded protein response; CHO-K1 CHOP-promoter luciferase, tunicamycin-induced, 15-18 h; inhibition, % at 10 µM; AID 2732; 220,000 compounds, 3.8% hits;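 active means compounds that reduced the stress-induced luciferase reporter signal by more than about 70% of percent inhibition, limit read from the data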
Hits are given with their value; 0 = inactive; - = no result given. Most compounds without a hit are left out; they make up all but 4.5% or so of the library.

SMILES	UPR XBP1 act	PfM18AAP inh	NS3 helicase inh	UPR CHOP act	p97 inhibitor	CHOP inhibitor
O=C(NCc1ccccc1)c1nc(S(=O)(=O)Cc2ccccc2)ncc1Cl	0	0	0	105	-	-
CCCn1c(N)c(C(=O)COC(=O)CCNS(=O)(=O)c2ccccc2F)c(=O)[nH]c1=O	0	-	-	0	-	-
CCN(CC)S(=O)(=O)c1cccc(NC(=O)COC(=O)c2cc(C)oc2C)c1	0	0	0	0	0	72
Cc1c(O)ccc(-c2n[nH]c(C(=O)O)c2-c2nc3ccccc3s2)c1O	0	30	0	0	0	0
COc1cc(/C=N/NC(=O)c2cc3c(ccc4ccccc43)o2)cc(OC)c1O	0	32	0	0	-	-
COc1ccc(-c2nsc3c(N4CCCC4)ncnc23)cc1	0	0	0	0	0	90
O=[N+]([O-])c1ccc(/C=C/c2ccc3cccc([N+](=O)[O-])c3n2)cc1	0	0	0	0	0	0
COc1cccc(-c2nnc3sc(-c4ccccc4)nn23)c1	0	0	0	0	0	0
Cc1ccc(C)c(NS(=O)(=O)c2ccc(NC(=O)CSc3ccc(Cl)cc3)cc2)c1	0	0	0	0	0	94
COC(=O)c1c(NC(=O)Cn2cnc([N+](=O)[O-])n2)sc2c1CCC(C)C2 (stereo unspecified)	0	0	0	0	0	75
O=C(COC(=O)c1cc(S(=O)(=O)N2CCOCC2)c(Cl)cc1Cl)c1ccc[nH]1	0	-	-	0	-	-
O=C(CN1CCN(c2ccc(O)cc2)CC1)Nc1cc([N+](=O)[O-])ccc1Cl	0	33	0	0	0	0
O=C(CCC(=O)N1CCN(c2ccc(C(F)(F)F)cn2)CC1)c1cccs1	0	-	-	0	-	-
CCc1ccc2[nH]c(=O)c(CN(Cc3ccc4c(c3)OCO4)Cc3nnnn3C3CCCC3)cc2c1	0	0	0	0	0	82
COc1cc(OC)cc(C(=O)NCC(=O)OCC(=O)/C=C2/N(C)c3ccccc3C2(C)C)c1	0	0	0	0	0	0
Nc1nc(Nc2ccccc2Br)nc(C(F)(F)F)n1	0	0	0	0	0	0
CC(=O)NCCNc1ccc([N+](=O)[O-])cn1	0	0	0	0	0	0
COc1cccc2c1C(=O)c1c(O)c3c(c(O)c1C2=O)C[C@@](O)(C(=O)CO)C[C@@H]3O[C@H]1C[C@H](N)[C@H](O)[C@H](C)O1	0	28.3	0	0	0	-
C/C(=N\NC(=O)COc1ccc(C(C)(C)C)cc1)c1ccccc1	0	0	0	0	0	81.1
O=C1COc2ccc(C(=O)COC(=O)c3sc4ccccc4c3Cl)cc2N1	47	0	0	0	0	0
COc1ccc(C)cc1NC(=O)C/C(C)=N/NC(=O)Cc1cccc2ccccc12	0	0	0	0	-	-
C=CCN(CC=C)S(=O)(=O)c1ccc(F)cc1	0	0	0	0	0	79
COc1ccc(-n2sc3c(c2=S)-c2cc(OC)ccc2NC3(C)C)cc1	0	0	0	0	0	91
Cc1cc(C)cc(NC(=O)c2nnn(Cc3cc(C)ccc3C)c2N)c1	0	0	0	0	0	93
COc1ccc(C(CNC(=O)Cc2ccc(-c3ccccc3)cc2)N(C)C)cc1 (stereo unspecified)	0	0	0	0	-	-
SMILES	UPR XBP1 act	PfM18AAP inh	NS3 helicase inh	UPR CHOP act	p97 inhibitor	CHOP inhibitor
COc1cccc2cc(-c3cn4ccc(C)cc4n3)c(=O)oc12	0	0	0	0	0	-
CCOC(=O)CN(C(=O)CSc1nnc2c(n1)[nH]c1c(C)cc(C)cc12)c1ccccc1	-	0	0	-	0	82
O=C(O)CN1C(=O)/C(=C\c2cccc(OCc3ccccc3F)c2)SC1=S	0	0	0	0	-	-
COc1ccc2c(c1)-c1c(sn(-c3ccc(OC)c(OC)c3)c1=S)C(C)(C)N2	0	0	0	0	0	80
COc1cccc(CC(=O)N[C@@H](CCSC)c2nc3ccccc3[nH]2)c1	0	0	0	0	0	0
O=C(O)CN1C(=O)/C(=C\c2cccc(OCc3ccc(Cl)cc3)c2)SC1=S	0	0	0	0	-	-
CCOC(=O)Cc1csc(NC(=O)CSc2nnc(-c3ccc(F)cc3)o2)n1	0	0	0	0	0	78
CCSc1nnc(NC(=O)C2CCN(S(=O)(=O)c3c(C)c(C)cc(C)c3C)CC2)s1	0	0	0	0	0	77.9
CCN(C(=O)CCN1C(=O)/C(=C/c2ccccc2)SC1=S)C1CCS(=O)(=O)C1 (stereo unspecified)	0	0	0	0	-	-
Cc1cc(C(=O)N/N=C/c2cc(Br)cc(Br)c2OC(=O)c2ccccc2)n[nH]1	0	0	0	0	0	81.4
Cc1cc(C(=O)OCC(=O)Nc2c(Cl)cccc2C(F)(F)F)c(C)o1	0	-	-	0	-	-
FC(F)(F)c1cccc(N2CCN(c3ccc4nnc(-c5ccccc5)n4n3)CC2)c1	0	0	0	0	0	85.0
CCOC(=O)C(=CNc1cc(C)ccc1C)C(=O)OCC	0	0	0	0	0	88
Cc1ccccc1N(CC(=O)N/N=C/c1ccc(F)cc1)C(=O)c1ccccc1	0	0	0	0	0	88.9
O=C1/C(=C/c2cccs2)SC(=S)N1CCC(=O)N1CCCCC1CCO (stereo unspecified)	0	0	0	0	-	-
CC(CCc1ccccc1)NC(=O)C1CC1 (stereo unspecified)	0	-	-	0	-	-
C=CCN(C(=O)CC(NC(C)=O)c1ccccc1)c1nc(-c2ccc(S(C)(=O)=O)cc2)cs1 (stereo unspecified)	0	0	0	0	-	-
Cc1c(Cl)sn(-c2ccc(Cl)cc2)c1=O	0	57.5	0	0	0	95.1
O=C(CNc1ccc(F)cc1)N/N=C1\CCCc2ccccc21	0	0	0	0	0	71
CCN=c1scc(C)n1/N=C/c1cc(Br)c(O)c(OC)c1	0	35	0	0	0	0
O=C(NC(NNc1ccc([N+](=O)[O-])cc1)(C(F)(F)F)C(F)(F)F)c1ccc(Cl)cc1	0	0	0	0	0	79.3
CC(C)(C)NC(=O)C(c1ccsc1)N(CCc1ccccc1)C(=O)Cn1nnc2ccccc21 (stereo unspecified)	0	0	0	0	0	95
CN(CCOCCOc1ccc2ccccc2c1)Cc1ccccc1	0	0	0	0	0	71
CC(C)(C)c1ccc(S(=O)(=O)Nc2ccc(Cc3ccncc3)cc2)cc1	0	0	0	0	0	79.3
Fc1ccccc1COc1cccc(/C=N/n2cnnc2)c1	0	0	0	0	0	72
COc1cc(OC)c2c(-c3ccccc3)cc(=O)oc2c1C(CCN1CCCC1)c1ccc2c(c1)OCO2 (stereo unspecified)	0	-	-	0	-	0
N#Cc1ccc(COC(=O)c2cnc3ccccc3n2)cc1	0	0	0	0	-	-
COc1cccc(NC(=O)C2CCCN(S(C)(=O)=O)C2)c1 (stereo unspecified)	0	0	0	0	-	-
